# TDP2 inh = TDP2 (human) inhibition, absorbance primary screen. AID 720702. O95551. inhibition, % at 12.8 µM. recombinant TDP2, T5PNP hydrolysis, p-nitrophenol absorbance 415 nm. 0.34% of 370,000 active;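 active = inhibition above the mean of all tested compounds plus 3 SD, set per campaign, cut at about 25% in these data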;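 also: 0% = DMSO with enzyme and 100% = buffer with substrate but no TDP2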
# Target sequence (O95551 whole entry, looked up): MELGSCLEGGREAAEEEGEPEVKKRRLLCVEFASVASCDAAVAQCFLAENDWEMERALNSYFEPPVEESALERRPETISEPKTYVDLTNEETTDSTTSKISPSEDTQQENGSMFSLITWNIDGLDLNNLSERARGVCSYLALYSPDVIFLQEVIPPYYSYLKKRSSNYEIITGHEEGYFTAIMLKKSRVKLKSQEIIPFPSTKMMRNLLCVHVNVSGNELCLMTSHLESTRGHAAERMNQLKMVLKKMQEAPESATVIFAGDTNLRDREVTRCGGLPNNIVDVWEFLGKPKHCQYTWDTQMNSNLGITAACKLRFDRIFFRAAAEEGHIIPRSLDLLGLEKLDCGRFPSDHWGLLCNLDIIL
#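 System – recombinant human TDP2 · Amount – 120 nM TDP2 per well · Buffer or medium – Mg2+-containing Tris-HCl buffer, pH 7.5 · Reagent – T5PNP substrate, 5 mM · Dosing – 12.8 µM single point, 1% DMSO · Incubation – 2 h at 37 °C · Measured by – epi absorbance · Read-out basis – percent inhibition · Benchmarks – high control without enzyme, low control DMSO plus TDP2 · Repeats – singlicate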
# PAFAH1B3 FP inh = blocks human PAF acetylhydrolase 1B catalytic subunit 3; Q15102; recombinant PAFAH1B3, FP-rhodamine probe, fluorescence polarization; inhibition, % at 3.39 µM; 0.28% of 340,000 active;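 active = inhibition above the screen-wide average of all tested compounds plus 3 SD, cut at about 25% in these data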;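 also: 0% = enzyme with DMSO only and 100% = wells lacking PAFAH1B3 protein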
# PAFAH2 FP inh = PAFAH2 (human) inhibition; Q99487; recombinant PAFAH2, FP-rhodamine activity probe, fluorescence polarization; inhibition, % at 3.39 µM; 0.99% of 340,000 active; AID 492956;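 active = inhibition above the mean over all tested compounds plus 3 SD, cut at about 30% in these data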;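 also: inhibitors block probe labeling of enzyme so polarization drops; 0% = enzyme with DMSO and 100% = wells lacking PAFAH2 protein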
# Apaf1 inhib = human Apaf-1 inhibition. AID 489030. inhibition, % at 20 µM. reconstituted apoptosome caspase-3 activity, DEVD-Rh110 fluorescence. 0.71% of 330,000 active. O14727; active = inhibition of at least 40% at 20 µM;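 also: plate controls were DMSO wells for no effect and DEVD-CHO caspase inhibitor wells for full effect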
#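 Assay system: Apoptosome proteins | Medium: pH 7.5 Hepes buffer with CHAPS, BSA, DTT | Also added: Cytochrome c and DEVD-Rh110 substrate | Times: 30 min plus 50 min, RT | Detection: Rhodamine 110 fluorescence at Ex 480/Em 540 nm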
# PAFAH1B2 inh = blocks human PAF acetylhydrolase 1b catalytic subunit 2; P68402; recombinant PAFAH1B2, FP-rhodamine activity probe, fluorescence polarization; inhibition, % at 3.39 µM; 1.2% of 340,000 active; AID 492953;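 active = inhibition above the mean of all tested compounds plus 3 SD, cut at about 24% in these data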;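 also: 0% = enzyme with DMSO and 100% = wells lacking PAFAH1B2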
# Target sequence (P68402 whole entry, looked up): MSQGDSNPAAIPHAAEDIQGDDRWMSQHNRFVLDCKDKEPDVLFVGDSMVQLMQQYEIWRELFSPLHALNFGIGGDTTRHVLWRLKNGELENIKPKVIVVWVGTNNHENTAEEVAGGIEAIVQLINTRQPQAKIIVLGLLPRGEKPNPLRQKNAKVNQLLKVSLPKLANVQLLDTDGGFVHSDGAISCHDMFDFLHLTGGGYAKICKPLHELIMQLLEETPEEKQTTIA
# Active calls of the source: *; . = no result shown. In the library only some 2.3% were active in any assay of this set; here they are far more common.
SMILES,TDP2 inh,PAFAH1B3 FP inh,PAFAH2 FP inh,Apaf1 inhib,PAFAH1B2 inh
C#CCOCCOCCOCCNc1nc(N2CCN(C(=O)CCCCCCCCCCNC(=O)[C@@H](CCSC)n3cc(CCO)nn3)CC2)nc(N2CCN(C(=O)CCCCCCCCCCNC(=O)[C@H]([C@@H](C)CC)n3cc(CCCCCN)nn3)CC2)n1,.,.,.,50.9*,.
COC(=O)C[C@H]1CC[C@H]2[C@H](COc3ccc(NS(=O)(=O)c4cccc(OC)c4)cc3C(=O)N2C)O1,3.7,.,.,.,.
CC(C)C[C@H]1CN=C(Nc2ccccc2)N1CC1CCCC1,-2.3,4.4,2.5,-6.4,-2.3
Cc1ccc(NC(=O)Cc2cccc(OC(F)F)c2)c(S(=O)(=O)N2CCOCC2)c1,-4.3,.,.,.,.
Cc1cc(=O)oc2c3c(cc(OCC(=O)NCC4CCC(C(=O)O)CC4)c12)OC(C)(C)CC3 (stereo not drawn),-8.4,3.9,18.4,-8.8,3.2
COc1ccc(OC)c(NC(=O)CSc2nnc(CNC(=O)COc3ccc(Cl)cc3)o2)c1,6.9,-1.6,-1.1,-2.7,27.6*
C=CC[C@H](CC(=O)N(CCO)Cc1ccccc1)C(=O)N[C@H](COC(=O)[C@@H](CC=C)Cc1ccc(F)cc1)Cc1ccccc1,-14.7,3.4,-0.8,22.1,57.3*
O=C(NN1C(=O)/C(=C/C=C/c2ccco2)SC1=S)c1ccccc1O,23.9,26.2*,59.2*,24.5,18.6
CSCCC(NS(=O)(=O)c1ccc(Cl)cc1)C(=O)OCc1cccc(Cl)c1 (stereo not drawn),-1.0,8.9,-4.9,22.4,32.6*
O=C1CC(SCc2nc3ccccc3[nH]2)C(=O)N1c1ccc(F)c(Cl)c1 (stereo not drawn),4.4,4.9,2.0,7.0,28.8*
Cc1cc(C)cc(C(=O)OCC(=O)NCc2cccs2)c1,-18.8,1.9,10.5,-1.3,-1.6
COC(=O)[C@]12C[C@H](CC(=O)NCCc3ccccc3OC)C(=O)N(Cc3ccco3)C1=C[C@H](C1CCCC1)O[C@@H]2C,-4.5,.,.,.,.
COC(=O)CCC(=O)N1C2=NC3=C(C(=O)N(Cc4ccc5c(c4)OCO5)C3=O)C3N(C)c4ccccc4[C@]23C[C@H]1CO (stereo partly drawn),0.4,.,.,.,.
CCOC(=O)C1CCCN(C(=O)c2cccc(S(=O)(=O)NCc3ccccc3)c2)C1 (stereo not drawn),7.3,.,.,.,.
COc1cc(C=Nn2c(-c3ccccc3F)n[nH]c2=S)ccc1OCc1ccccc1,11.6,.,.,.,.
O=C(Nc1nc2ccc(S(=O)(=O)N3CCCCC3)cc2s1)c1cccnc1,-11.3,1.8,-9.0,-0.3,22.6
CNC12CCc3cc(OC)c(OC)c(c31)-c1cc3c(cc1C2)OCO3 (stereo not drawn),-1.0,.,.,.,.
COc1ccc(C(=O)C[n+]2ccc3c(c2)nc(Cc2ccccc2)n3C)cc1,-4.2,.,.,.,.
CC(C)c1cc(C(C)C)c(S(=O)(=O)N2CCC(C(=O)NCc3cccs3)CC2)c(C(C)C)c1,4.3,.,.,.,.
Cc1cccc2c(N=O)c(O)[nH]c12,-1.8,53.4*,24.9,10.4,30.2*
Cc1cc(NS(=O)(=O)c2ccc(Nc3nc(-c4sc(N)nc4C)cs3)cc2)no1,.,55.0*,79.0*,20.5,36.4*
O=C(Cc1ccccc1)NCCSCc1ccc(Cl)cc1,9.6,11.9,4.6,-0.9,28.8*
COC(=O)[C@]12C[C@H](CC(=O)NCc3cccc4ccccc34)C(=O)N(Cc3ccc(Cl)cc3Cl)C1=C[C@H](C1CCCC1)O[C@@H]2C,-11.0,.,.,.,.
CC(=O)N[C@@H]1C[C@@H]2O[C@H](CO)CC[C@@H]2O[C@@H]1CCc1ccc(-c2ccc(F)cc2)cc1,-3.5,.,.,.,.
Cc1ccc(C2CCC3(CCC(=O)N3CCO)CC2)cc1 (stereo not drawn),1.3,.,.,.,.
SMILES,TDP2 inh,PAFAH1B3 FP inh,PAFAH2 FP inh,Apaf1 inhib,PAFAH1B2 inh
CC1CCCCC1NC(=O)CN1C(=O)NC(Cc2ccccc2)(Cc2ccccc2)C1=O (stereo not drawn),9.1,7.8,4.7,-2.3,9.0
Brc1cc2c(cc1C1Nc3ccccc3C3C=CCC31)OCO2 (stereo not drawn),-1.3,3.8,-2.8,5.8,-4.6
O=C(C(=O)N1CCC(CNC(=O)C2COc3ccccc3O2)CC1)c1cccs1 (stereo not drawn),9.3,.,.,.,.
C=CCN(CC#Cc1ccc(C(F)(F)F)cc1)Cc1ccc(OC)cc1OC,-0.9,.,.,.,.
O=C(OCC(=O)N1CCN(C(=O)c2ccco2)CC1)c1cc(S(=O)(=O)Nc2ccc(Cl)cc2)ccc1O,2.7,3.8,12.6,3.7,33.3*
CCc1cc(=O)oc2c3c(cc(OCC(=O)NCCCC(=O)O)c12)OC(C)(C)CC3,16.9,12.1,38.9*,4.5,1.8
CC1=NN(c2ccccc2)C(=O)/C1=C/c1ccc(-c2ccc(C)c(C(=O)O)c2)o1,4.4,.,.,68.2*,.
Oc1c(Br)cc(Br)cc1/C=N/Nc1ccc(Cl)nn1,-1.3,7.5,28.9,.,8.8
COc1ccccc1/C=C/C(=O)OCC(=O)NC1CCCCCCC1,-1.1,1.3,90.9*,9.5,3.6
C[C@H](NC(=O)C[C@@H]1C[C@@H]2c3cc(NC(=O)C4CCC4)ccc3O[C@@H]2[C@@H](CO)O1)c1ccccc1,5.5,.,.,.,.
COc1ccccc1NC(=S)OC1CCC12CCC(c1ccccc1)CC2 (stereo not drawn),-1.1,.,.,.,.
CCc1cc(=O)oc2c3c(cc(OCC(=O)NC4CC4)c12)OC(C)(C)CC3,9.3,2.0,50.5*,0.6,-0.8
Cc1ccc(N2NC(=O)/C(=C\c3cc4c(cc3[N+](=O)[O-])OCO4)C2=O)cc1C,-2.2,6.7,50.4*,.,16.2
N#Cc1c(-c2ccccc2)nc(SCC(=O)N2c3ccccc3Sc3ccccc32)[nH]c1=O,22.9,-9.4,-12.6,0.8,24.5*
Oc1ccc(-c2n[nH]c(=S)n2Cc2ccccc2)cc1,3.0,4.7,8.4,15.7,24.6*
COc1cc(NC(=O)c2ccccc2)c(C)cc1NC(=O)CSc1nnc(-c2cnccn2)n1-c1ccc(C)cc1,1.6,.,.,.,.
COC(=O)c1ccccc1NCc1cc(=O)oc2cc(O)c(O)cc12,0.5,17.5,31.3*,11.5,44.1*
COc1ccc(/C=C/C(=O)OCC(=O)NC2CCCCC2C)c(OC)c1 (stereo not drawn),4.4,0.4,88.2*,7.5,-2.1
Cc1cccc(OCc2n(CC(=O)OC3CC(C)CCC3C(C)C)c3ccccc3[n+]2C)c1 (stereo not drawn),.,13.1,5.5,50.3*,-0.3
S=c1[nH]nc(-c2ccccc2Cl)n1Cc1ccccc1,3.2,-2.2,2.0,0.3,27.1*
Cn1c(CNS(=O)(=O)c2ccc(Br)cc2)n[nH]c1=S,-4.0,9.8,4.1,-2.2,24.4*
CC(O)(CS(=O)(=O)Cc1cccc(C(F)(F)F)c1)C(=O)Nc1cccc(C(F)(F)F)c1 (stereo not drawn),-4.4,-3.2,-7.3,-7.0,38.5*
CC(C)(C)c1ccc(-c2nnc(SCC(=O)c3ccc4ccccc4c3)n2-c2ccc(Cl)cc2)cc1,6.6,.,.,.,.
CCCCN(C)C(=O)CSc1nnc(-c2cccnc2)n1C1CCCCC1,9.6,.,.,.,.
CCOC(=O)c1cc(C#N)c(SCC(=O)O)[nH]c1=O,-17.8,31.4*,-5.6,11.3,1.9
CC(C)(C)[C@@H]1COC(=O)[C@H](Cc2ccc(F)cc2)C/C=C\C[C@H](CC(=O)N(CCO)Cc2ccccc2)C(=O)N1,-8.3,5.2,3.4,19.9,29.9*
Oc1ccc(C[C@H]2CNCCN2CCCCC2CCCCC2)cc1,-7.8,4.7,0.1,40.6*,1.7
Oc1ccc(Cc2ccc(Cl)cc2)c(O)c1,-17.0,5.6,0.5,10.6,71.6*
